In brackets after ≈: the same amount, converted by molar mass. Activity calls are given as the source filed them. The calls are words filed in the database; no cut-off is given here. Where only a bound is given, the exact number is not on record here.

The species entered for assay [1] is Rattus norvegicus. The assay is described as follows: Percent viability of rat hippocampal neurons exposed to hydrogen peroxide (50 uM) in the presence of the test agent (5 uM). It counts as functional. An outline of the steps: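 Primary rat hippocampal neuron cultures were given test agent (5 μM) and exposed for 15 min to H2O2 (50 μM). Survival was scored by vital dye staining 18 h later. n = 3 cultures prepared on different days, mean ± SD.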

In assay [2] the test system is Rattus norvegicus. Nature of the assay: Hypotensive effect in anesthetized normotensive rat expressed as effective dose. It counts as functional.
For assay [3], the species on record is Oryctolagus cuniculus. Nature of the assay: Inhibition of iron-dependent peroxidation of rabbit vesicular membrane lipids (minimum test concentration that gave greater than 50% inhibition). It counts as functional. The method, boiled down:
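Lipids from rabbit brain vesicular membranes were peroxidized in an iron-dependent system. Value is the minimum tested concentration giving ≥50% inhibition (μM), n = 3.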

For assay [4], the system named is Rattus norvegicus. The assay is described as follows: Hypotensive effect in anesthetized normotensive rat expressed as effective dose; No effect. It counts as functional, organism-based.
A short description of assay [5]: Percent inhibition of 2,2'-azobis(2-amidinopropane)dihydrochloride induced decay of (R)-phycoerythrin fluorescence emission. It counts as functional. Also noted: concentration or dose not given beside the values. The conditions noted are these: dose or concentration not given here. The method, boiled down: (§1)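 R-PE (4.5 × 10⁻⁸ M stock) was mixed with test agent (3 μM stock; 1 μM final) in 75 mM phosphate buffer pH 7.0 and equilibrated 5 min at 37 °C. AAPH (12 mM stock, freshly made) was then added. Fluorescence (ex 544, em 590 nm) was read every 5 min for 25 min and normalized to 0 min. Percent inhibition at 15 min = (sample − AAPH)/(control − AAPH) × 100, n = 4.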

A short description of assay [6]: percent inhibition of 2,2'-azobis(2-amidinopropane)dihydrochloride induced decay of (R)-phycoerythrin fluorescence emission. It counts as functional. More on the design: concentration or dose not given beside the values. The following applies: dose or concentration not given here. An outline of the steps:
as §1

Assay [7] concerns Rattus norvegicus. The assay is described as follows: Hypotensive effect in up to 0.1 mg/kg, slight pressor response (~16-17%) at 1 mg/kg. It counts as functional, organism-based.
Assay [8] deals with Rattus norvegicus. The assay is described as follows: Hypotensive effect in anesthetized normotensive rat expressed as effective dose; Study. It counts as functional, organism-based.

By MIC is commonly meant the lowest concentration that inhibits growth of the organism. On to `CCCCCCCNCc1cc(OC(C)C)c(O)c(OC(C)C)c1.Cl`, for which the Cell viability in assay [1] is 43.5%. The compound also registered an ED20 in assay [2] above 1 mg/kg. Besides, in assay [3], it took 10 µM to inhibit growth (MIC).
Broadly, the inhibition is the share of the control response that was lost under treatment. Take `CCCCCNCc1cc(OC)c(O)c(OC)c1.Cl`: in assay [1], the Cell viability is 29%. The ED20 entry in assay [4] was “inactive”. The inhibition in assay [5] is 61.6%. The compound also displayed a minimum inhibitory concentration (MIC) in assay [3] above 100 µM.
As to `CCCCCNCc1cc(OC(C)C)c(O)c(OC(C)C)c1.Cl`, in assay [1], the Cell viability is 42.8%. The compound also came in with an ED20 in assay [2] above 1 mg/kg. In assay [3], this compound yielded an MIC of 30 µM.
On to `CCCOc1cc(CN(C)C)cc(OCCC)c1O.Cl`, for which the Cell viability in assay [1] is 31.3%. In assay [2], this compound gave an ED20 of 1 mg/kg. For the same compound, the inhibition in assay [5] came to 91.8%. Also, the minimum inhibitory concentration (MIC) in assay [3] came to 30 µM.
For the compound `CCCCN(CCCC)Cc1cc(OC)c(O)c(OC)c1.Cl`, the Cell viability in assay [1] was found to be 26.4%. The ED20 result in assay [4] is “inactive”. The compound also had an inhibition in assay [5] of 66.6%. In assay [3], this compound gave an MIC above 100 µM.
With `CCCCOc1cc(CN(C)C)cc(OCCCC)c1O.Cl`, the Cell viability in assay [1] is given as 35.8%. In addition, in assay [2], the ED20 stood at 1 mg/kg. The compound also gave an inhibition in assay [5] of 73.3%. Moreover, in assay [3], the minimal inhibitory concentration (MIC) is 10 µM.
Turning to `CCOc1cc(CN(C)C)cc(OCC)c1O.Cl`, in assay [1], the Cell viability was 14.7%. In assay [4], the ED20 result is “inactive”. Further, in assay [5], the inhibition turned out to be 71.6%. Moreover, the lowest concentration to inhibit growth in assay [3] (MIC) was 100 µM.
On the same counts, the results for `CCNCc1cc(OC)c(O)c(OC)c1.Cl` are 3.1%, “inactive”, 71.8% and above 100 µM.
Turning to `CCCCCCCCNCc1cc(OC)c(O)c(OC)c1.Cl`, the Cell viability in assay [1] came out at 59.8%. In addition, the inhibition in assay [6] was found to be 60.9%. Besides, in assay [7], the ED20 entry was “Pressor”. Further, in assay [3], the MIC was 10 µM.
Turning to `CNCc1cc(OC)c(O)c(OC)c1.Cl`, the Cell viability in assay [1] was 7.5%. In addition, in assay [4], the ED20 entry is “inactive”. In assay [5], the inhibition came to 75.8%. Moreover, in assay [3], the MIC is above 100 µM.
For the compound `CC(C)Oc1cc(CN(C)C)cc(OC(C)C)c1O.Cl`, the Cell viability in assay [1] was 35.8%. The ED20 result in assay [4] is “inactive”. Besides, the inhibition in assay [5] is 69.3%. In assay [3], the MIC was above 100 µM.
In the case of `CCCCCCCOc1cc(CN(C)C)cc(OCCCCCCC)c1O.Cl`, in assay [1], the Cell viability came out at 75.7%. The same compound had an inhibition in assay [6] of 7.2%. Moreover, it took 1 µM to inhibit growth in assay [3] (MIC).
On to `CCCCCCCOc1cc(CN(C)C)cc(OC)c1O.Cl`, for which the Cell viability in assay [1] was determined as 44%. Further, in assay [2], the ED20 is above 1 mg/kg. Also, in assay [6], the inhibition stood at 62.5%. The MIC in assay [3] is 2.3 µM.
On to `CCCCCCCOc1c(O)cc(CN(C)C)cc1O.Cl`, for which, in assay [1], the Cell viability came out at 47%. Also, in assay [6], the inhibition was 43.8%. Moreover, inhibition of growth in assay [3] (MIC) required 30 µM.
The corresponding values for `CCCCCCCNCc1cc(OC)c(O)c(OC)c1.Cl` are 48.3%, 63.5% and 30 µM.
For the compound `CCCCCCNCc1cc(OC)c(O)c(OC)c1.Cl`, the Cell viability in assay [1] amounted to 42.6%. Besides, in assay [4], the ED20 result is “inactive”. Also, the inhibition in assay [5] was 65.2%. Besides, in assay [3], it took 100 µM to inhibit growth (MIC).
On to `CCC(CC)Oc1cc(CN(C)C)cc(OC(CC)CC)c1O.Cl`, for which the Cell viability in assay [1] is 15.2%. The ED20 in assay [2] amounted to 0.42 mg/kg. The compound further had an inhibition in assay [5] of 66.8%. Further, 10 µM was the least that counted as inhibitory in assay [3] (MIC).
As for `CC(C)Oc1cc(CN2CCN(CCO)CC2)cc(OC(C)C)c1O.Cl.Cl`, the Cell viability in assay [1] is given as 45.3%. The ED20 result in assay [4] was “inactive”. This compound returned an inhibition in assay [5] of 71.6%. The MIC in assay [3] is above 100 µM.
On the same counts, the results for `CCCNCc1cc(OC)c(O)c(OC)c1.Cl` are 13.3%, “inactive”, 80.1% and above 100 µM.
On the same counts, the results for `CCCCNCc1cc(OC)c(O)c(OC)c1.Cl` are 17.1%, “inactive”, 62.4% and above 100 µM.
The corresponding values for `CCCN(CCC)Cc1cc(OC)c(O)c(OC)c1.Cl` are 5.4%, “inactive”, 63.7% and above 100 µM.
`CCCCCOc1cc(CN(C)C)cc(OCCCCC)c1O.Cl`: the ED20 result in assay [8] is recorded as “Study”. In assay [1], the Cell viability amounted to 51.2%. In assay [5], this compound registered an inhibition of 44.9%. In addition, the MIC in assay [3] was found to be 2.3 µM.
For `CCN(CC)Cc1cc(OC)c(O)c(OC)c1.Cl`, in assay [1], the Cell viability is 3.7%. In addition, the ED20 entry in assay [4] was “inactive”. The compound further had an inhibition in assay [5] of 66.7%. In assay [3], this compound returned a minimal inhibitory concentration (MIC) above 100 µM.
As for `CCCCCCCCCNCc1cc(OC)c(O)c(OC)c1.Cl`, in assay [1], the Cell viability turned out to be 47.1%. Moreover, in assay [6], the inhibition stood at 52.9%. Also, the ED20 result in assay [7] was “Pressor”. Besides, it took 5.3 µM to inhibit growth in assay [3] (MIC).
Regarding `CN(C)Cc1cc(OC2CCCC2)c(O)c(OC2CCCC2)c1.Cl`, in assay [8], the ED20 result is “Study”. The Cell viability in assay [1] is on record as 28.9%. The compound further had an inhibition in assay [5] of 74.3%. The MIC in assay [3] was 10 µM.
For the compound `COc1cc(CN(CC(C)C)CC(C)C)cc(OC)c1O.Cl`, the Cell viability in assay [1] stood at 28.7%. For the same compound, the ED20 entry in assay [4] is “inactive”. The same compound showed an inhibition in assay [5] of 63.7%. In assay [3], this compound had an MIC of 30 µM.
In assay [6], `CCCOC(=O)c1cc(O)c(O)c(O)c1` [PROPYL GALLATE] had an inhibition of 40%. Moreover, in assay [3], the MIC is 3 µM (≈ 0.637 µg/mL).
`CCCCCCCOc1c(O)cc(CN2CCN(CCO)CC2)cc1O.Cl.Cl`: in assay [1], the Cell viability was 50.3%. In assay [6], this compound displayed an inhibition of 60.3%. Moreover, the MIC in assay [3] was 30 µM.
Take `COc1cc(CN(C)C)cc(OC)c1O.Cl`: the Cell viability in assay [1] came to 5.2%. Further, the ED20 entry in assay [4] was “inactive”. Moreover, in assay [5], the inhibition is 69%. The compound further returned an MIC in assay [3] above 100 µM.
With `CCCCCCOc1cc(CN(C)C)cc(OCCCCCC)c1O.Cl`, the Cell viability in assay [1] is given as 73.1%. In assay [2], this compound gave an ED20 of 0.36 mg/kg. Besides, the inhibition in assay [6] turned out to be 17.6%. The MIC in assay [3] came to 1 µM.
For the compound `CCCCCN(CCCCC)Cc1cc(OC)c(O)c(OC)c1.Cl`, in assay [1], the Cell viability is reported as 35.5%. In assay [2], this compound yielded an ED20 above 1 mg/kg. This compound gave an inhibition in assay [5] of 50.6%. This compound showed an MIC in assay [3] of 30 µM.
As to `CCCCCCCOc1cc(CN2CCN(CCO)CC2)cc(OC)c1O.Cl.Cl`, in assay [1], the Cell viability amounted to 63%. Further, in assay [2], the ED20 was above 1 mg/kg. The same compound registered an inhibition in assay [6] of 64.4%. The minimal inhibitory concentration (MIC) in assay [3] was 2.3 µM.
